8 molecules from ChEMBL document CHEMBL3232878, “QSAR on antiproliferative naphthoquinones based on a conformation-independent approach” (2014) can be followed below.

Test system in the first assay: not listed separately
Nature of the assay: Growth inhibition of human HBL100 cells after 48 hrs by SRB assay. The note with it: HBL-100, 48 h. Type of assay: functional. Summed up:
(§1)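 Cells maintained in RPMI 1640 with 5% heat-inactivated fetal calf serum and 2 mM L-glutamine at 37 °C, 5% CO₂, humidified air. Exponentially growing cells trypsinized and resuspended in medium containing penicillin G (100 units/mL) and streptomycin (0.1 mg/mL). Single-cell suspensions with >97% viability by trypan blue exclusion counted, diluted and seeded into 96-well plates.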
`CC1OC2=C(C(=O)C(=O)c3cccc(O)c32)C1(C)C` (configuration not stated) gave a concentration for 50% growth inhibition (GI50) of 2200 nM.
Regarding `CC1OC2=C(C(=O)C(=O)c3c(O)cccc32)C1(C)C` (configuration not stated), it took 540 nM to inhibit growth by half (GI50).
Molecule `CC1C2=C(OC1(C)C)c1c(O)cccc1C(=O)C2=O` (configuration not stated) displayed a GI50 of 2000 nM.
The same measure, in the same setting: under `CC1C2=C(OC1(C)C)c1cccc(O)c1C(=O)C2=O` (configuration not stated) stands 340 nM; under `C=C(C)C1CC2=C(O1)c1c(O)cccc1C(=O)C2=O` (configuration not stated), 3000 nM.
Still for that read-out and setting: under `CC1(C)C2=C(OC1CI)c1c(O)cccc1C(=O)C2=O` (configuration not stated) stands 1800 nM.
In turn, `CC1(C)C2=C(OC1CI)c1cccc(O)c1C(=O)C2=O` (configuration not stated) showed a GI50 of 460 nM.
The molecule `C=C(C)C1CC2=C(O1)c1cccc(O)c1C(=O)C2=O` (configuration not stated) [LANTALUCRATIN B] returned a GI50 of 460 nM.

A further assay has as its system HeLa. Nature of the assay: Growth inhibition of human HeLa cells after 48 hrs by SRB assay. The format is functional.
Settings: not given
Summed up:
as §1
Background: The SRB assay estimates cell density from bound dye.
As for `CC1OC2=C(C(=O)C(=O)c3cccc(O)c32)C1(C)C` (configuration not stated), the GI50 amounted to 1900 nM.
Still for that read-out and setting: under `CC1OC2=C(C(=O)C(=O)c3c(O)cccc32)C1(C)C` (configuration not stated) stands 1900 nM; under `CC1C2=C(OC1(C)C)c1c(O)cccc1C(=O)C2=O` (configuration not stated), 900 nM; under `CC1C2=C(OC1(C)C)c1cccc(O)c1C(=O)C2=O` (configuration not stated), 1800 nM.
On the same count and under the same terms, under `C=C(C)C1CC2=C(O1)c1c(O)cccc1C(=O)C2=O` (configuration not stated) stands 3000 nM; under `CC1(C)C2=C(OC1CI)c1c(O)cccc1C(=O)C2=O` (configuration not stated), 1600 nM.
Still for that read-out and setting: as for `CC1(C)C2=C(OC1CI)c1cccc(O)c1C(=O)C2=O` (configuration not stated), the figure is 1500 nM.
With `C=C(C)C1CC2=C(O1)c1cccc(O)c1C(=O)C2=O` (configuration not stated) [LANTALUCRATIN B], it took 210 nM to inhibit growth by half (GI50).

Another assay has as its system WiDr. Nature of the assay: Growth inhibition of human WiDr cells after 48 hrs by SRB assay. Type of assay: functional.
Settings: not given
Summed up: as §1
Consider `CC1OC2=C(C(=O)C(=O)c3cccc(O)c32)C1(C)C` (configuration not stated), for which the concentration for 50% growth inhibition (GI50) is 19000 nM.
Same read-out and setting: under `CC1OC2=C(C(=O)C(=O)c3c(O)cccc32)C1(C)C` (configuration not stated) stands 5200 nM; under `CC1C2=C(OC1(C)C)c1c(O)cccc1C(=O)C2=O` (configuration not stated), 2100 nM.
Same read-out and setting: as for `CC1C2=C(OC1(C)C)c1cccc(O)c1C(=O)C2=O` (configuration not stated), the figure is 16000 nM; as for `C=C(C)C1CC2=C(O1)c1c(O)cccc1C(=O)C2=O` (configuration not stated), 26000 nM.
Still for that read-out and setting: as for `CC1(C)C2=C(OC1CI)c1c(O)cccc1C(=O)C2=O` (configuration not stated), the figure is 1800 nM.
With `CC1(C)C2=C(OC1CI)c1cccc(O)c1C(=O)C2=O` (configuration not stated), the concentration for 50% growth inhibition (GI50) came out at 1900 nM.
Take `C=C(C)C1CC2=C(O1)c1cccc(O)c1C(=O)C2=O` (configuration not stated) [LANTALUCRATIN B]: the GI50 is 2200 nM.

The subject of the next assay is SW1573. Nature of the assay: Growth inhibition of human SW1573 cells after 48 hrs by SRB assay. The format is functional. The note with it: SW1573, 48 h. Summed up: as §1
In turn, `CC1OC2=C(C(=O)C(=O)c3cccc(O)c32)C1(C)C` (configuration not stated) displayed a GI50 of 2400 nM.
Still for that read-out and setting: as for `CC1OC2=C(C(=O)C(=O)c3c(O)cccc32)C1(C)C` (configuration not stated), the figure is 990 nM; as for `CC1C2=C(OC1(C)C)c1c(O)cccc1C(=O)C2=O` (configuration not stated), 1300 nM.
On the same count and under the same terms, under `CC1C2=C(OC1(C)C)c1cccc(O)c1C(=O)C2=O` (configuration not stated) stands 480 nM.
The same measure, in the same setting: under `C=C(C)C1CC2=C(O1)c1c(O)cccc1C(=O)C2=O` (configuration not stated) stands 2700 nM.
Consider `CC1(C)C2=C(OC1CI)c1c(O)cccc1C(=O)C2=O` (configuration not stated), for which the GI50 was 1600 nM.
`CC1(C)C2=C(OC1CI)c1cccc(O)c1C(=O)C2=O` (configuration not stated) showed a 50% growth inhibitory concentration (GI50) of 800 nM.
Turning to `C=C(C)C1CC2=C(O1)c1cccc(O)c1C(=O)C2=O` (configuration not stated) [LANTALUCRATIN B], the GI50 is 1000 nM.

Broadly, the GI50 is the concentration giving 50% growth inhibition. Read a low GI50 as greater sensitivity of the cells.
